Laboratory results from ChEMBL document CHEMBL4680093 (J Med Chem, 2016).

What was measured:
[1] = Toxicity in female mouse during 4-week repeated once daily oral-dose toxicity study; conditions: in vivo, time 4 weeks
Procedure, shortened: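 Mice of both sexes were dosed orally once daily for 4 weeks at 40, 100, 250 and 625 mg/kg. Toxicity was assessed and the NOAEL determined.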

[2] = Ratio of drug level in brain to plasma of mouse at 10 mg/kg, po measured after 2 hrs post dose; format: ADME, organism-based; conditions: read-out: BPR
Procedure, shortened: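 C57BL/6 mice received a single oral dose of 10 mg/kg in 0.5% methylcellulose/1% Tween80. Animals were sacrificed 2 h post-dose. Compound was measured in brain, liver, adipose and plasma (nmol/g), and tissue/plasma ratios were calculated.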

Cytochrome P450 2D6 = Cytochrome P450 2D6 (Homo sapiens, UniProt P10635); experiment: Inhibition of CYP2D6 in pooled human liver microsomes using dextromethorphan as substrate in presence of NADPH incubated for 10 mins by LC-MS/MS analysis
Sequence of Cytochrome P450 2D6 (P10635 whole entry): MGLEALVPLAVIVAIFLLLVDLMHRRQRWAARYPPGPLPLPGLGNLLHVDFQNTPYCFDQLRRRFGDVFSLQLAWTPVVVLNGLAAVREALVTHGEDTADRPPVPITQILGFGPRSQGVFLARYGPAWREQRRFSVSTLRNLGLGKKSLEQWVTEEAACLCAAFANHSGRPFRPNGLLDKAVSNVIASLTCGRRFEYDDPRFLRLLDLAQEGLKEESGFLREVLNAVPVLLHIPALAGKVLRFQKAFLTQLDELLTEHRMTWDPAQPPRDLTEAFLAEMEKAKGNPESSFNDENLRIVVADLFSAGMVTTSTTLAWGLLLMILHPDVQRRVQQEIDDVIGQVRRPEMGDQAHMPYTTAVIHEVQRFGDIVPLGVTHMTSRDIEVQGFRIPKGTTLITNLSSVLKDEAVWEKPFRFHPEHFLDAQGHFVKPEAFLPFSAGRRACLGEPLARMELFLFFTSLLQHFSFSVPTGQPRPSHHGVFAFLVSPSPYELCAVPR

[3] = In-vivo inhibition of 11beta-HSD1 activity in C57BL/6 mouse epididymal fat assessed as reduction in cortisone to-cortisol conversion at 10 mg/kg, po measured after 2 hrs by ELISA; format: functional; conditions: C57BL/6, Epididymal fat pad
Procedure, shortened: (§1)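 Male C57BL/6 mice dosed orally once at 3, 10 or 30 mg/kg in sterile water containing 0.5% methylcellulose and 1% Tween80, then sacrificed at 2 or 6 h. Liver and epididymal fat pads incubated ex vivo in culture medium containing cortisone. Cortisol formed was measured by ELISA and reported as % inhibition versus vehicle.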

[4] = target: T1, 11-beta-hydroxysteroid dehydrogenase type 2 (Homo sapiens, UniProt P80365); experiment: Inhibition of human 11beta-HSD2 expressed in microsomes; set-up: species or system Microsome
T1 sequence (P80365 whole entry): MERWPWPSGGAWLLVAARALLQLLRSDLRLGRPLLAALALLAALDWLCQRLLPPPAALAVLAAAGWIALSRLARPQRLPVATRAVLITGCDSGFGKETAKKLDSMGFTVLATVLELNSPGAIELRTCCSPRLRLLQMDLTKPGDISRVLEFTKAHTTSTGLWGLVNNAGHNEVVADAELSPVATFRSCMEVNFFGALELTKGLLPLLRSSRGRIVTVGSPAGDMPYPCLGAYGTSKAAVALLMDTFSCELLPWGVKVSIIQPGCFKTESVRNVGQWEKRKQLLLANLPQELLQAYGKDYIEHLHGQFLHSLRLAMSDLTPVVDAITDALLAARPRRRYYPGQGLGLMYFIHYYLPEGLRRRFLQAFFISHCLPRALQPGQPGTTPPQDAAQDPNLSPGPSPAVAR

[5] = target: T2, 11-beta-hydroxysteroid dehydrogenase type 2 (Homo sapiens) (UniProt P80365); experiment: Inhibition of human 11beta-HSD2 expressed in microsomes at 10 uM relative to control; conditions: Microsome
T2 sequence (whole entry): T1 sequence (P80365 whole entry)

[6] = target: 11-beta-hydroxysteroid dehydrogenase 1 (Homo sapiens, UniProt P28845); experiment: Inhibition of human 11beta-HSD1 expressed in microsomes; set-up: species or system Microsome
Sequence of 11-beta-hydroxysteroid dehydrogenase 1 (P28845 whole entry): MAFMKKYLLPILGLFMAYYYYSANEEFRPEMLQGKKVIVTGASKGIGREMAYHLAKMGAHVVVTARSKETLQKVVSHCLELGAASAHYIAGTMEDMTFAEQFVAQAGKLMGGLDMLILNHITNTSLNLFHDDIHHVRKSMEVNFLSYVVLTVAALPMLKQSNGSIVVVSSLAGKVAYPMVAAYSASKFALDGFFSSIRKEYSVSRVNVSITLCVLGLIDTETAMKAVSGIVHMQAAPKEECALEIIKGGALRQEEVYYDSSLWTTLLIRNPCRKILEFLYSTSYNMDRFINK
Procedure, shortened: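 HEK293 cell lysates (microsomal fractions) overexpressing human or mouse 11β-HSD1 were incubated with cortisone, a range of inhibitor concentrations and an NADPH regenerating system in sodium phosphate buffer at 37°C for 1 h. Cortisol in the supernatant was quantified by ELISA. Percent inhibition was fitted to a sigmoidal dose-response curve to give IC50.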

[7] = AUC in rat at 1 mg/kg, iv; format: ADME, organism-based; set-up: dose 1 mg/kg; conditions: in vivo
[8] = Clearance in dog at 0.5 mg/kg, iv; format: ADME, organism-based, Canis lupus familiaris; conditions: in vivo
[9] = Clearance in rat at 1 mg/kg, iv; format: ADME, organism-based; conditions: in vivo
Mus musculus [10] = experiment: Improvement in lipid profile in C57BL/6-Lep^ob (ob/ob) mouse assessed as LDL cholesterol level at 20 mg/kg, po dosed once daily for 25 days co-treated with 300 mg/kg. po QD for 25 days metformin (reference value: 30.3 +/- 0.8 mg/dl); conditions: time 25 day
[11] = Ratio of unbound drug level in mouse plasma at 10 mg/kg, po measured after 2 hrs post dose to IC50 for mouse 11beta-HSD1; format: ADME, organism-based; conditions: in vivo
[12] = target: T2, 11-beta-hydroxysteroid dehydrogenase type 2 (Homo sapiens); experiment: Inhibition of human 11beta-HSD2 expressed in microsomes at 1 uM relative to control; conditions: Microsome
Mus musculus [13] = experiment: Toxicity in mouse assessed as induction of abnormal changes in central nervous system up to 1000 mg/kg, po; conditions: in vivo
[14] = Toxicity in female dog during 4-week repeated once daily oral-dose toxicity study; set-up: species or system Canis lupus familiaris; conditions: in vivo, time 4 weeks
Procedure, shortened: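 Dogs of both sexes were dosed orally once daily for 4 weeks at 25, 100 and 400 mg/kg. Toxicity was assessed and the NOAEL determined.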

[15] = Genotoxicity in Salmonella typhimurium by reverse mutation assay; format: toxicity; conditions: salmonella enterica subsp. enterica serovar typhimurium
[16] = Drug level in mouse adipose tissue at 10 mg/kg, po measured after 2 hrs post dose; format: ADME, organism-based; conditions: in vivo
Procedure, shortened: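 C57BL/6 mice given a single oral 10 mg/kg dose in 0.5% methylcellulose plus 1% Tween80. Sacrifice at 2 h post-dose, with collection of brain, liver, adipose and plasma. Compound concentration expressed as nmol/g, along with tissue/plasma ratio.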

[17] = Half life in rat at 1 mg/kg, iv; format: ADME, organism-based; conditions: in vivo
[18] = Tmax in dog at 4 mg/kg, po; format: ADME, organism-based, Canis lupus familiaris; conditions: in vivo
Procedure, shortened: (§2)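 Single-dose PK study. The iv dose was given in 10% hydroxypropyl-β-cyclodextrin and the oral dose in 0.5% methylcellulose/1% Tween80. Mouse and rat received 1 mg/kg iv and 5 mg/kg po. Dog received 0.5 mg/kg iv and 4 mg/kg po. CL, Vss, t1/2, AUC, Cmax, tmax and F were derived.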

[19] = Tmax in rat at 5 mg/kg, po; format: ADME, organism-based; conditions: in vivo; procedure, shortened: as §2
[20] = Reduction in HbA1c level in C57BL/6-Lep^ob (ob/ob) mouse at 20 mg/kg, po dosed once daily for 25 days and co-treated with 300 mg/kg. po QD for 25 days metformin relative to control; set-up: scale not given: the % may be the effect or the level left; conditions: time 25 day
Phosphodiesterase 4 = Phosphodiesterase 4 (Homo sapiens, UniProt P27815+Q08499+Q07343+Q08493); experiment: Inhibition of PDE4 (unknown origin); format: protein assay
[21] = In-vivo inhibition of 11beta-HSD1 activity in C57BL/6 mouse epididymal fat assessed as reduction in cortisone to-cortisol conversion at 3 mg/kg, po measured after 2 hrs by ELISA; format: functional; conditions: C57BL/6, Epididymal fat pad; procedure, shortened: as §1
[22] = AUC in mouse at 5 mg/kg, po; format: ADME, organism-based; set-up: dose 5 mg/kg; conditions: in vivo
[23] = Protein binding in mouse plasma; format: ADME, cell-free; conditions: read-out: PPB
[24] = AUC in dog at 4 mg/kg, po; format: ADME, organism-based, Canis lupus familiaris; set-up: dose 4 mg/kg; conditions: in vivo

For `C[C@@H]1CN(c2ccc(S(C)(=O)=O)cc2F)CCN1c1nccc(C(=O)NC2C3CC4CC2CC(O)(C4)C3)n1` (stereo partly specified), the NOAEL at 672 h [1] was 625 mg/kg, the Kp at 2 h [2] was 0.04 and the IC50 (Cytochrome P450 2D6) was greater than 10 µM. For the same compound, the inhibition in vivo at 10 mg/kg [3] was 88%, the IC50 [4] was greater than 10 µM and the inhibition [5] was 17%. For the same compound, the IC50 [6] was 0.0029 µM, the AUC [7] was 1120 ng·h/mL and the clearance [8] was 6 mL/min/kg. For the same compound, the clearance [9] was 15.5 mL/min/kg, the Activity (Mus musculus [10]) was 17.2 mg/dL and the Ratio [11] was greater than 50. For the same compound, the inhibition [12] was 6%, the Activity (Mus musculus [13]) was “Non-Toxic” and the NOAEL at 672 h [14] was 400 mg/kg. For the same compound, the Activity [15] was “Non-Toxic”, the Drug uptake [16] was 6.64 nmol/g and the half-life [17] was 1.8 h. The Tmax [18] was 2.1 h, the Tmax [19] was 1.3 h and the Activity [20] was 1.67%. It also gave an IC50 (Phosphodiesterase 4) of 5.2 µM, an inhibition in vivo at 3 mg/kg [21] of 86% and an AUC [22] of 11300 ng·h/mL. It also gave a fraction unbound [23] of 0.01 and an AUC [24] of 11500 ng·h/mL.
